Source: PubChem (several laboratories)
Shown are actives, neighbours in structure and some others; about 5.5% of the full set was active somewhere.
KCC2 mod – modulators of human KCC2 chloride dependent transport | KCC2 cells, thallium flux FluoZin-2 fluorescence | B-score of Tl+ flux slope (higher = more flux/activation; lower = inhibition) at 10 µM | 2.2% of 190,000 active | AID 1456;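 active means thallium flux slope and its plate-corrected score both differing from the plate sample mean at a set confidence after two filtering rounds, in either direction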;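 further: slope of fluorescence scaled to starting intensity during 10 to 20 s after thallium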
Target sequence (Q9H2X9 whole entry, looked up): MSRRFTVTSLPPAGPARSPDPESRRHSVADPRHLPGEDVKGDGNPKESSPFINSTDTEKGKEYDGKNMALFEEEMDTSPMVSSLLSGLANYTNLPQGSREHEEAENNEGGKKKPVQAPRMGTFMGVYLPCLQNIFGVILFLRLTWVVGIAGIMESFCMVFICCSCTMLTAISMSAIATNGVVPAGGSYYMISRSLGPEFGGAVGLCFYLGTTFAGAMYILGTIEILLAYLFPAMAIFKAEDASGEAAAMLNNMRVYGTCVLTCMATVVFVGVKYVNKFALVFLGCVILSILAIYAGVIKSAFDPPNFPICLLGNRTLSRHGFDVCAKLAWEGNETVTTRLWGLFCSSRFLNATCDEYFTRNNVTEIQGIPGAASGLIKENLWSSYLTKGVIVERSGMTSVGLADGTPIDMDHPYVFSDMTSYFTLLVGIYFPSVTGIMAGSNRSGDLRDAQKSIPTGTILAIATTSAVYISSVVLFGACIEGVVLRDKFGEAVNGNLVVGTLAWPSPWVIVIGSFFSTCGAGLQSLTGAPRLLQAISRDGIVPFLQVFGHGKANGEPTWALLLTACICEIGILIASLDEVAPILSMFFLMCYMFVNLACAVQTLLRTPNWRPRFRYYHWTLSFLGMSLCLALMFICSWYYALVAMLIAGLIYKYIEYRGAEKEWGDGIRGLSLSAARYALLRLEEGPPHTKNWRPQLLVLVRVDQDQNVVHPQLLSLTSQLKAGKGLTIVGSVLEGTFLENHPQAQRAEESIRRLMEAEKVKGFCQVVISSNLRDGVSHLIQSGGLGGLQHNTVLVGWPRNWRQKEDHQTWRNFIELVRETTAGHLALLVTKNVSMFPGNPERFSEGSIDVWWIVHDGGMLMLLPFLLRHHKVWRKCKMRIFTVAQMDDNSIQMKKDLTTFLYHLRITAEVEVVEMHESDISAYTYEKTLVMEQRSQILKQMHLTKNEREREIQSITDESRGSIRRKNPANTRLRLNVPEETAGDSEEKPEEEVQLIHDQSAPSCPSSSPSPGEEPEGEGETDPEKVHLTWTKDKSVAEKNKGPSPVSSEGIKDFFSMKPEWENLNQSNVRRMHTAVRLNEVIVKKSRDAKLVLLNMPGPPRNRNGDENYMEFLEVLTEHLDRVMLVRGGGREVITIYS
STAT1 inh-1 – STAT1 signaling inhibition. NIH 3T3 STAT1-luciferase reporter, IFN-gamma, luminescence. inhibition, % at 5.5 µM. 0.35% of 200,000 active. AID 920;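 active means inhibition above a set limit, the mean inhibition across all tested compounds plus 3 SD, cut at about 34% in these data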;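 further: 0% = IFN-gamma with DMSO and 100% = IFN-gamma with 300 µM nifuroxazide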
HSV augment – HSV replication enhancement | HSV replication augmentation in cells, fold increase | maximum fold increase | 0.005% of 220,000 active | AID 1956; in the data active means maximum fold increase above about 1.5; tested in PC3 cells
STAT3 act – activators of IL-6 induced STAT3 signaling | U3A cells, IL-6 STAT3-luciferase reporter, luminescence; 100% = signal with IL-6 EC80 alone | activation (% of control), % at 5.6 µM | 0.91% of 190,000 active;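 active means activation above the screen-wide mean of compound activation plus 3 SD, cut at about 130% in these data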;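 further: 0% = background luminescence of wells with medium and substrate only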
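Material: STAT3-luciferase reporter U3A cells; Probe or stimulus: IL-6 (33 ng/mL); Incubation: compound pre-incubation 1 h before IL-6, then 6 h stimulation at 37 °C; Technique: luminescence from STAT3-driven luciferase reporter; Evaluation: % activation versus median of IL-6-stimulated wells; Controls: IL-6-only high control.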
STAT3 blocker – inhibitors of IL-6 induced STAT3 signaling; inhibition, % at 5.5 µM; 0.89% of 190,000 active; U3A cells, IL-6 STAT3-luciferase reporter, luminescence; host cell line lacks STAT1;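 active means inhibition above the mean inhibition across all screened compounds plus 3 SD, cut at about 44% in these data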;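 further: 0% = DMSO only wells and 100% = 100 µM nifuroxazide control wells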
STAT1 activator – increases IFN-gamma driven STAT1 reporter signal | NIH 3T3 STAT1-luciferase reporter, luminescence; 100% = IFN-gamma alone, no compound | activation (% of control), % at 5.5 µM | 2.6% of 200,000 active | AID 932;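 active means activation above the screen-wide mean activation plus 3 SD, cut at about 130% in these data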;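 further: raw ratio to IFN-gamma control signal so 100% means no change and 0% no light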
STAT1 inh-2 – confirmation of STAT1 signaling inhibitors; 55% of 200 active; inhibition, % at 5.5 µM; shares compounds with STAT1 inh-1; AID 1263; NIH 3T3 STAT1-luciferase reporter, IFN-gamma, luminescence;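 active means triplicate mean inhibition exceeding the hit cutoff computed for the primary STAT1 screen, cut at about 35% in these data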;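 further: 0% = DMSO with IFN-gamma and 100% = 300 µM nifuroxazide with IFN-gamma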
NFkB inh STAT1ct – counter-screen for STAT1 inhibitors: NF-kappaB inhibition. shares compounds with STAT1 inh-1. HEK293T NF-kB luciferase reporter, TNF-alpha induced, luminescence. inhibition, % at 5.7 µM. 30% of 200 active. AID 1303;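 active means inhibition above the mean of solvent-only control wells plus 3 SD of those wells, cut at about 15% in these data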;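 further: 0% = DMSO with TNF-alpha and 100% = MG-132 control with TNF-alpha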
STAT3 inh 2 – inhibits STAT3, counter-screen to STAT1 inhibitors; U3A cells, IL-6 STAT3 luciferase reporter, luminescence; cells lacking STAT1; inhibition, % at 5.7 µM; AID 1310; 20% of 200 active; shares compounds with STAT1 inh-1;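 active means inhibition above the mean of solvent-only control wells plus 3 SD, set per campaign, cut at about 25% in these data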;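 further: 0% = IL-6 plus DMSO and 100% = IL-6 plus nifuroxazide control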
Numbers without * were called inactive; i = inactive; . = not tested or not shown.

SMILES	KCC2 mod	STAT1 inh-1	HSV augment	STAT3 act	STAT3 blocker	STAT1 activator	STAT1 inh-2	NFkB inh STAT1ct	STAT3 inh 2
CCCNc1nc(N)nc(-c2cc(Cl)ccc2OC)n1	0.35	3	i	107	-8	97	.	.	.
COc1ccc(N/N=C(\C#N)C(=N)SCc2ccccc2)cc1	-0.025	37*	i	98	8	66	24	59*	-15
CCOc1ccc(S(=O)(=O)Nc2cccc(C)c2)c2cccnc12	-0.48	37*	i	96	11	64	25	-2	7
CCC(/C=C1\Sc2ccc(OC)cc2N1CC)=C\c1sc2ccc(OC)cc2[n+]1CCCS(=O)(=O)[O-]	0.91	41*	i	74	35	62	30	-6	8
O=C(COC(=O)c1cc(NS(=O)(=O)c2cccs2)ccc1O)Nc1ccccc1	0.5	.	i	.	.	.	.	.	.
CCCCn1nnnc1SCC(=O)NNC(=O)c1ccco1	0.8	-10	i	102	5	107	.	.	.
O=C(NCc1ccccc1F)c1ccc2c(c1)OCO2	-0.84	1	i	105	0	99	.	.	.
COc1ccc(N(C(C)=O)S(=O)(=O)c2cccc3cccnc23)cc1	1.4	12	i	94	5	90	.	.	.
S=c1[nH]nc(-c2cccnc2)n1/N=C/C=C/c1ccccc1	1.1	-6	i	91	16	106	.	.	.
Cc1ccc(/C=C2/SC(=S)N(CCCC(=O)Nc3ccc(O)cc3)C2=O)cc1	0.62	40*	i	84	23	62	39*	54*	10
Clc1ccc2nc(CSc3nc4ccccc4o3)cn2c1	-0.8	-22	i	87	19	120	.	.	.
COCCN(CCOC)c1ncc(Cl)c(C(=O)c2c(C)cc3ccccn23)n1	-1.2	-2	i	100	4	102	.	.	.
Cc1cccc(-n2ncc3c(NCc4ccccc4)ncnc32)c1	0.46	-21	i	107	-8	121	.	.	.
CCOc1cc(Br)ccc1S(=O)(=O)N1CCC(C(N)=O)CC1	0.24	-3	i	93	6	102	.	.	.
Cn1cc(CN2C[C@H]3CC[C@H]2C3)c(-c2ccccc2F)n1	.	-1	i	102	4	101	.	.	.
COCCn1ccc(O)c(Cc2ccccc2)c1=O	-0.17	10	i	98	7	91	.	.	.
COc1ccc(CCNC(=O)Cn2c(=O)n(-c3cc(F)ccc3F)c(=O)c3sccc32)cc1OC	-2.1	53*	i	97	8	51	34	3	7
Cc1cccc(Oc2ccc(S(=O)(=O)N3CCCCC3)cc2N)c1	-0.13	3	i	97	11	96	.	.	.
O=C(CSc1ccccn1)Nc1ccc(NC(=O)CSc2ccccn2)cc1	-1.1	6	i	101	4	94	.	.	.
Cc1ccccc1-c1noc(N)c1C#N	-1.4	35*	i	100	3	68	42*	-4	2
COc1ccc(CCNc2ncnc3cc(OC)c(OC)cc23)cc1OC	-0.19	35*	i	82	22	66	36*	8	25
O=C(N/N=C/c1ccncc1)c1nn(Cc2ccccc2)c(=O)c2ccccc12	-1.5	39*	i	93	16	63	23	-8	8
Cc1ccc(S(=O)(=O)N2CCN(C(C(=O)Nc3ccc(F)cc3)c3ccccc3)CC2)cc1 (stereo unspecified)	-1	43*	i	106	-8	61	47*	-5	-27
O=C(c1ccc(Cn2c(=S)[nH]c3ccccc3c2=O)cc1)N1CCN(c2ccccn2)CC1	-1.3	44*	i	79	31	59	35*	14	27*
COc1ccc(-n2c(-c3ccc(Br)cc3)c[n+]3c2CCCCC3)cc1	0.82	40*	i	78	27	62	32	-5	22
SMILES	KCC2 mod	STAT1 inh-1	HSV augment	STAT3 act	STAT3 blocker	STAT1 activator	STAT1 inh-2	NFkB inh STAT1ct	STAT3 inh 2
Cn1c(C(=O)N2CCN(c3ccc([N+](=O)[O-])cc3)CC2)cc2c(=O)[nH]c3ccccc3c21	-1.9	51*	i	87	19	52	34*	5	8
CCCCOCP(=O)(CC)COCCCC	0.084	-6	i	101	1	105	.	.	.
Cc1ccccc1CSCC(Nc1ccc(C(=O)O)cc1[N+](=O)[O-])C(=O)O (stereo unspecified)	-0.49	0	i	104	1	100	.	.	.
CN(C)Cc1nc2ccccc2c(=O)n1Cc1nc(C(C)(C)C)cs1	-0.91	53*	i	89	22	52	30	2	7
COc1ccc(/C=N/Nc2ccc(C(=O)O)cc2)cc1Br	-0.5	61*	i	66	42	42	-56	49*	-137
O=C(Nc1ccccc1N1CCOCC1)c1cc(Br)c(Br)s1	1.5	4	i	95	9	96	.	.	.
COc1ccc(CNc2ncnc3cc(Cl)ccc23)cc1OC	-0.66	41*	i	107	4	62	35*	12	-16
CCOc1cc(-c2noc(N)c2C#N)cc(OCC)c1OCC	-0.91	40*	.	91	14	64	42*	0	10
CCOC(=O)N1CCN(C(=O)c2ccc(Cn3c(=S)[nH]c4cc5c(cc4c3=O)OCO5)cc2)CC1	-2.3	64*	i	74	35	42	59*	26*	26*
COc1ccccc1Oc1ccc2c(c1)C(=O)N(c1ccc(Br)c3cccnc13)C2=O	.	2	i	99	8	98	.	.	.
CC(C)(C)c1ccc(CCC2OCC(C[N+]3(C)CCOCC3)O2)cc1 (stereo unspecified)	-0.0091	.	i	.	.	.	.	.	.
COc1ccc(-n2cc(-c3ccccc3)c3c(N4CCOCC4)ncnc32)cc1	0.15	44*	i	81	25	58	28	2	-60
COc1ccc(CCNC(=O)Cn2c(=O)n(-c3ccc(F)cc3F)c(=O)c3sccc32)cc1OC	-2.3	40*	i	95	8	61	31	7	12
Clc1cccc(NCc2cn3cccnc3n2)c1	-0.035	-15	i	95	9	112	.	.	.
